The source made the active and inactive calls. The rule behind the calls is not given here.
Legend:
[1] = Drug uptake in liver of SCID mouse xenografted with human HT-29 cells pretreated for 1 hr with colchicine at 1 mg/kg, ip followed by 177Lu labelled compound at 0.37 MBq/mouse, iv measured at 24 hrs by gamma counter analysis; type: ADME, organism-based; conditions: in vivo
Procedure, shortened: (§1)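 HT-29 flank xenografts in female SCID mice (5 × 10^6 cells in Matrigel, about 80 mm3). Colchicine 1 mg/kg was given i.p. before a tail-vein injection of 10 μCi (0.37 MBq) of purified 177Lu-conjugate. Tissues were taken at 24 h, weighed and gamma-counted as %ID/g; mean ± SD, n = 5.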

[2] = Drug uptake in spleen of SCID mouse xenografted with human HT-29 cells pretreated for 1 hr with colchicine at 1 mg/kg, ip followed by 177Lu labelled compound at 0.37 MBq/mouse, iv measured at 24 hrs by gamma counter analysis; type: ADME, organism-based; conditions: in vivo
Procedure, shortened: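 HT-29 xenograft SCID mice pretreated with colchicine 1 mg/kg i.p., then given 177Lu conjugate i.v. at 10 μCi (0.37 MBq)/mouse. Tissues excised at 24 h, weighed and gamma counted for %ID/g (n = 5, mean ± SD).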

[3] = Drug uptake in bone of SCID mouse xenografted with human HT-29 cells pretreated for 1 hr with colchicine at 1 mg/kg, ip followed by 177Lu labelled compound at 0.37 MBq/mouse, iv measured at 24 hrs by gamma counter analysis; type: ADME, organism-based, Bone element; conditions: in vivo; procedure, shortened: as §1
[4] = Drug excretion in SCID mouse xenografted with human HT-29 cells pretreated for 1 hr with colchicine at 1 mg/kg, ip followed by 177Lu labelled compound at 0.37 MBq/mouse, iv measured at 24 hrs by gamma counter analysis; type: ADME, organism-based; conditions: in vivo
Procedure, shortened: (§2)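 Female SCID mice bearing s.c. flank HT-29 xenografts (5 × 10^6 cells in Matrigel, ~80 mm3). Given 10 μCi (0.37 MBq) 177Lu conjugate i.v. by tail vein; groups sacrificed at 4, 24, 72 h. Tissues weighed and gamma-counted as %ID/g, excretion as %ID; n = 5, mean ± SD. Blocking arms: colchicine 1 mg/kg i.p. beforehand, or D-lysine 40 mg/kg co-injected.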

[5] = Drug uptake in blood of SCID mouse xenografted with human HT-29 cells using 177Lu labelled compound at 0.37 MBq/mouse, iv co-treated with D-lysine at 40 mg/kg measured at 24 hrs by gamma counter analysis; type: ADME, organism-based; conditions: in vivo; procedure, shortened: as §2
[6] = Drug uptake in lung of SCID mouse xenografted with human HT-29 cells using 177Lu labelled compound at 0.37 MBq/mouse, iv co-treated with D-lysine at 40 mg/kg measured at 24 hrs by gamma counter analysis; type: ADME, organism-based; conditions: in vivo
Procedure, shortened: (§3)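 Female SCID mice bore s.c. HT-29 xenografts (5 × 10^6 cells in Matrigel, about 80 mm3). D-lysine 40 mg/kg was co-injected i.v. with 10 μCi (0.37 MBq) of purified 177Lu-conjugate. Tissues were harvested at 24 h, weighed and gamma-counted, reported as %ID/g; mean ± SD, n = 5.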

[7] = Drug uptake in large intestine of SCID mouse xenografted with human HT-29 cells using 177Lu labelled compound at 0.37 MBq/mouse, iv co-treated with D-lysine at 40 mg/kg measured at 24 hrs by gamma counter analysis; type: ADME, organism-based; conditions: in vivo; procedure, shortened: as §3
[8] = Drug uptake in muscle of SCID mouse xenografted with human HT-29 cells using 177Lu labelled compound at 0.37 MBq/mouse, iv co-treated with D-lysine at 40 mg/kg measured at 24 hrs by gamma counter analysis; type: ADME, organism-based, Muscle tissue; conditions: in vivo; procedure, shortened: as §3
[9] = Drug uptake in brain of SCID mouse xenografted with human HT-29 cells using 177Lu labelled compound at 0.37 MBq/mouse, iv co-treated with D-lysine at 40 mg/kg measured at 24 hrs by gamma counter analysis; type: ADME, organism-based; conditions: in vivo; procedure, shortened: as §3
[10] = Drug uptake in SCID mouse xenografted with human HT-29 cells assessed as tumour retention using 177Lu labelled compound at 0.37 MBq/mouse, iv co-treated with D-lysine at 40 mg/kg measured at 24 hrs by gamma counter analysis; type: ADME, organism-based; conditions: in vivo; procedure, shortened: as §2
Cathepsin B = Cathepsin B (Homo sapiens, UniProt P07858); test: Binding affinity to cathepsin B in human HT-29 cells assessed as intracellular adduct formation at 0.74 MBq incubated for 4 hrs in presence of E-64 using 177Lu labelled compound by SDS-PAGE analysis; type: cell-based; parameters: dose or concentration left out as unconfirmed
Procedure, shortened: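 HT-29 cells (1 × 10^6/well) incubated 4 h at 37 °C with 177Lu conjugate (20 μCi, 0.74 MBq) in 1 mL medium, with or without E-64 (10 μM) or NTSR1 peptide N1 (20 μM). Cells washed and refed; at set times cells pooled, RIPA-lysed with protease inhibitor. Lysates heated 85 °C 2 min, run on 16% tris-glycine SDS-PAGE, and phosphor autoradiography taken after 72 h exposure.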

[11] = Ratio of drug uptake in SCID mouse xenograted with human HT-29 cells assessed as tumour retention to drug uptake in large intestine of SCID mouse xenografted with human HT-29 cells cotreated with D-lysine at 40 mg/kg measured after 24 hrs using 177Lu labelled compound; type: ADME, organism-based, Tumor/Large intestine; conditions: in vivo
Procedure, shortened: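 Female SCID mice (5 weeks old) carried subcutaneous flank HT-29 xenografts (5 × 10^6 cells in Matrigel), used at about 80 mm3. They received 10 μCi (0.37 MBq) of purified 177Lu-labelled conjugate i.v. by tail vein, with D-lysine 40 mg/kg co-injected. At 24 h p.i., tissues were excised, weighed and gamma-counted, and %ID/g and tumour-to-tissue ratios were calculated (n = 5).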

[12] = Drug retention in kidney of mouse xenografted with human HT-29 cells assessed as reduction in tissue-conjugate adduct formation at 29.6 MBq co-treated with D-lysine at 40 mg/kg measured after 72 hrs using 177Lu labelled compound by SDS-PAGE analysis; type: ADME, organism-based; conditions: in vivo
[13] = Drug retention in liver of mouse xenografted with human HT-29 cells assessed as tissue-conjugate adduct formation at 29.6 MBq co-treated with D-lysine at 40 mg/kg measured after 72 hrs using 177Lu labelled compound by SDS-PAGE analysis; type: ADME, organism-based; conditions: in vivo
[14] = Drug localization in endolysosomal compartment of human HT-29 cells assessed as co-localization efficiency at 5 uM incubated for 2 hrs and measured over 24 hrs using natEu labelled compound by lysotracker green staining based confocal microscopic analysis relative to control; type: ADME, subcellular; conditions: ht-29, 5 µM
Procedure, shortened: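 HT-29 cells (1.25 × 10^5/well) loaded with natEu conjugate (5 μM), washed, then chased in fresh medium up to 24 h. Lysotracker Green (100 nM) applied 2 h before each read; cells fixed and imaged confocally at 405/488 nm. Per-cell mean fluorescence and Lysotracker co-localization quantified.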

[15] = Drug retention in tumor lysates of mouse xenografted with human HT-29 cells assessed as macromolecule associated radioactivity at 29.6 MBq measured after 72 hrs using 177Lu labelled compound by gamma counter analysis relative to control; type: ADME, tissue-based, Neoplasm; conditions: in vivo
Procedure, shortened: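 HT-29 xenograft mice given 800 μCi (29.6 MBq) 177Lu conjugate i.v. and killed at 72 h. Tumor, liver and kidney homogenized in RIPA with protease inhibitor and supernatants run on SDS-PAGE autoradiography. Other supernatant aliquots filtered through 10 kDa MWCO devices to give the % macromolecule-associated radioactivity; n = 3.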

Drug uptake [1]: 1.4 % ID/g
Drug uptake [2]: 4 % ID/g
Drug uptake [3]: 0.36 % ID/g
Drug excretion [4]: 85 %ID
Drug uptake [5]: 0.02 % ID/g
Drug uptake [6]: 0.41 % ID/g
Drug uptake [7]: 0.8 % ID/g
Drug uptake [8]: 0.07 % ID/g
Drug uptake [9]: 0.02 % ID/g
Drug uptake [10]: 6 % ID/g
Activity (Cathepsin B): Active
Ratio [11]: 8
Drug uptake [12]: 47%
Drug uptake [13]: Not Active
Drug uptake [14]: 60%
Drug uptake [15]: 80%
Structure (SMILES): Cc1cc(O)cc(C)c1C[C@H](NC(=O)[C@@H]1CCCN1C(=O)[C@H](CCCNC(=N)N)NC(=O)[C@H](CCCNC(=N)N)N(C)C(=O)[C@@H]1CCCN1C(=O)[C@H](CCCCN)NC(=O)[C@@H](CO)NC(=O)[C@@H](CO)NC(=O)[C@@H](CO)NC(=O)[C@H](Cc1cn(CCNC(=O)[C@H](CCCNC(=N)N)NC(=O)[C@H](CC(C)C)NC(=O)C2OC2C(=O)O)nn1)NC(=O)CN1CCN(CC(=O)O)CCN(CC(=O)O)CCN(CC(=O)O)CC1)C(=O)N[C@H](C(=O)N[C@@H](CC(C)C)C(=O)O)C(C)(C)C (stereo partly specified)

Reference: ChEMBL document CHEMBL4350999, “Enhanced tumor retention of NTSR1-targeted agents by employing a hydrophilic cysteine cathepsin inhibitor” (Eur J Med Chem, 2019)
